Laboratory results as given in publication PMC7413294 (Heterocycles, 2019).
Several values for one entry are separate records, joined by “and”; a condition that tells them apart may be missing. Equal entries are not always repeated. Where two headings read alike, the source gives them in different places.

Columns and labels:
T-Cav3.2-channel = T-Cav3.2-channel (Mus musculus, UniProt O88427); assay: Whole-cell patch clamp inhibition of T-Cav3.2 channel in mouse DRG neurons; assay type: cell-based
T-Cav3.2-channel, sequence (O88427 whole entry): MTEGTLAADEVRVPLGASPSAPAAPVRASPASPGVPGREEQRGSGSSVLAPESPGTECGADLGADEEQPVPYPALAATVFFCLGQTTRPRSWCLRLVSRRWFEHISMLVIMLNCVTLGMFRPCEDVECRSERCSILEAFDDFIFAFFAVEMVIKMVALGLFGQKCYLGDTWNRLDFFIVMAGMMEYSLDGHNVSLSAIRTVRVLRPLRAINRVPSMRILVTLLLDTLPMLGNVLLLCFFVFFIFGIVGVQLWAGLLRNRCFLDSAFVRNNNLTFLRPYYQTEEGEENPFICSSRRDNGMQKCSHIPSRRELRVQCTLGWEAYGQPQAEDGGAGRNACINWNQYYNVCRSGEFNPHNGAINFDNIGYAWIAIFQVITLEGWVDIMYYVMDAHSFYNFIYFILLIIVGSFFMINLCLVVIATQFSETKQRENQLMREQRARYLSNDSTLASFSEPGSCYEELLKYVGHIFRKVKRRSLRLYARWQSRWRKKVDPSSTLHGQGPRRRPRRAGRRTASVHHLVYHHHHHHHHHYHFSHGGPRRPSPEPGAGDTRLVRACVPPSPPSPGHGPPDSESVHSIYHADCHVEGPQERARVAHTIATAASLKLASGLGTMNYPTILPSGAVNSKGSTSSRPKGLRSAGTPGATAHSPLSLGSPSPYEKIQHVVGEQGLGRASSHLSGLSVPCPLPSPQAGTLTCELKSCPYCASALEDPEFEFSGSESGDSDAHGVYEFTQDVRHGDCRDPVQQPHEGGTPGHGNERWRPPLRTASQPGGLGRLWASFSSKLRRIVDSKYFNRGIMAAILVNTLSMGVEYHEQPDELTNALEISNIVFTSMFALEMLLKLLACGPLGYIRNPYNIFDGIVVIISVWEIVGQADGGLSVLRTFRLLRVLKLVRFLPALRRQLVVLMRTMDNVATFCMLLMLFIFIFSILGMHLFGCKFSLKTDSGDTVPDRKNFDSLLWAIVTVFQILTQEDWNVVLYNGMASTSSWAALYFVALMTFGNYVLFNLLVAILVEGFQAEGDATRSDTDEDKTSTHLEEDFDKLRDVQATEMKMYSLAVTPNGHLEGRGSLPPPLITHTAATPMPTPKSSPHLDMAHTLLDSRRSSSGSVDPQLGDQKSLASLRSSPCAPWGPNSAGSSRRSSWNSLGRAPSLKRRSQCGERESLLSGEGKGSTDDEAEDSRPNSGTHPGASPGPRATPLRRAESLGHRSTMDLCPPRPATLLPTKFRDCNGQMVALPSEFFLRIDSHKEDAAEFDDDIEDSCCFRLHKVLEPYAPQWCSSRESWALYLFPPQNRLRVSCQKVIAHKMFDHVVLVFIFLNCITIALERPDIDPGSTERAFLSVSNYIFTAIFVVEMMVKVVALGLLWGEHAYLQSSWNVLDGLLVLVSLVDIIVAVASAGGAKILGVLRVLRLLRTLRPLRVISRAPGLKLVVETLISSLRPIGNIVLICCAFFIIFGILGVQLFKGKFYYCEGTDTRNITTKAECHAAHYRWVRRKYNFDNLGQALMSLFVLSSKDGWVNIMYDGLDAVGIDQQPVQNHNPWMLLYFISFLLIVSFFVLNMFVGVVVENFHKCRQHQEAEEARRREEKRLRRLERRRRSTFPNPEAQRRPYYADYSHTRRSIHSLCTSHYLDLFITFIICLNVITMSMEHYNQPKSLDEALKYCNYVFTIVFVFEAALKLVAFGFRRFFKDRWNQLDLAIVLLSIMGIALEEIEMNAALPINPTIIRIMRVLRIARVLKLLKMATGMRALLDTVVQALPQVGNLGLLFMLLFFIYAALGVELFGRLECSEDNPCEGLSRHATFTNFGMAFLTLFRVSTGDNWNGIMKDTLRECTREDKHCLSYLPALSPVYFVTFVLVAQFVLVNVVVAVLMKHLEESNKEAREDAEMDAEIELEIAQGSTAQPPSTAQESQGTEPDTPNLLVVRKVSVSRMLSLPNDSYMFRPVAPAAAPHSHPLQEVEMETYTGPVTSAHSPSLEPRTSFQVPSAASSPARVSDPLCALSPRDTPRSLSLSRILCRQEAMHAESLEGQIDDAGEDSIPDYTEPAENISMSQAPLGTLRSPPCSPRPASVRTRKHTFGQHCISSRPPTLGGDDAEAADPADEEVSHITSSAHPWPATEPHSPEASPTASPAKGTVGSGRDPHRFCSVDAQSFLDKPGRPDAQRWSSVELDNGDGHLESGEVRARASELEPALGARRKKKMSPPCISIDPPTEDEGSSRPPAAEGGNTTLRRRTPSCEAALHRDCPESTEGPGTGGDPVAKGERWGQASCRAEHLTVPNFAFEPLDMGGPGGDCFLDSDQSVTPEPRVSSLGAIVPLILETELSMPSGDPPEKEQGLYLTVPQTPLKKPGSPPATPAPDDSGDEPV
In short: (§1)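 Lumbar DRG neurons from 1–6 month-old C57 mice, digested in HBSS with 1 mg/mL collagenase and 0.5 mg/mL trypsin (35°C, 45–50 min). Neurons triturated, plated on poly-L-ornithine coverslips and kept in modified Krebs solution at 21°C. Whole-cell voltage clamp at room temperature. Compound applied by rapid local solution exchange; currents normalized to control to give % inhibition; sigmoidal dose-response fits.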

K-channel = assay: Whole-cell patch clamp inhibition of K-channel; assay type: cell-based; conditions: mouse DRG neurons
In short: as §1

[1] = target: Cav3.2 channels expressed in HEK-293 cells (Homo sapiens, UniProt O95180); assay: Whole-cell patch clamp inhibition of Cav3.2 channels expressed in HEK293 cells; assay type: cell-based
Cav3.2 channels expressed in HEK-293 cells, sequence (O95180 whole entry): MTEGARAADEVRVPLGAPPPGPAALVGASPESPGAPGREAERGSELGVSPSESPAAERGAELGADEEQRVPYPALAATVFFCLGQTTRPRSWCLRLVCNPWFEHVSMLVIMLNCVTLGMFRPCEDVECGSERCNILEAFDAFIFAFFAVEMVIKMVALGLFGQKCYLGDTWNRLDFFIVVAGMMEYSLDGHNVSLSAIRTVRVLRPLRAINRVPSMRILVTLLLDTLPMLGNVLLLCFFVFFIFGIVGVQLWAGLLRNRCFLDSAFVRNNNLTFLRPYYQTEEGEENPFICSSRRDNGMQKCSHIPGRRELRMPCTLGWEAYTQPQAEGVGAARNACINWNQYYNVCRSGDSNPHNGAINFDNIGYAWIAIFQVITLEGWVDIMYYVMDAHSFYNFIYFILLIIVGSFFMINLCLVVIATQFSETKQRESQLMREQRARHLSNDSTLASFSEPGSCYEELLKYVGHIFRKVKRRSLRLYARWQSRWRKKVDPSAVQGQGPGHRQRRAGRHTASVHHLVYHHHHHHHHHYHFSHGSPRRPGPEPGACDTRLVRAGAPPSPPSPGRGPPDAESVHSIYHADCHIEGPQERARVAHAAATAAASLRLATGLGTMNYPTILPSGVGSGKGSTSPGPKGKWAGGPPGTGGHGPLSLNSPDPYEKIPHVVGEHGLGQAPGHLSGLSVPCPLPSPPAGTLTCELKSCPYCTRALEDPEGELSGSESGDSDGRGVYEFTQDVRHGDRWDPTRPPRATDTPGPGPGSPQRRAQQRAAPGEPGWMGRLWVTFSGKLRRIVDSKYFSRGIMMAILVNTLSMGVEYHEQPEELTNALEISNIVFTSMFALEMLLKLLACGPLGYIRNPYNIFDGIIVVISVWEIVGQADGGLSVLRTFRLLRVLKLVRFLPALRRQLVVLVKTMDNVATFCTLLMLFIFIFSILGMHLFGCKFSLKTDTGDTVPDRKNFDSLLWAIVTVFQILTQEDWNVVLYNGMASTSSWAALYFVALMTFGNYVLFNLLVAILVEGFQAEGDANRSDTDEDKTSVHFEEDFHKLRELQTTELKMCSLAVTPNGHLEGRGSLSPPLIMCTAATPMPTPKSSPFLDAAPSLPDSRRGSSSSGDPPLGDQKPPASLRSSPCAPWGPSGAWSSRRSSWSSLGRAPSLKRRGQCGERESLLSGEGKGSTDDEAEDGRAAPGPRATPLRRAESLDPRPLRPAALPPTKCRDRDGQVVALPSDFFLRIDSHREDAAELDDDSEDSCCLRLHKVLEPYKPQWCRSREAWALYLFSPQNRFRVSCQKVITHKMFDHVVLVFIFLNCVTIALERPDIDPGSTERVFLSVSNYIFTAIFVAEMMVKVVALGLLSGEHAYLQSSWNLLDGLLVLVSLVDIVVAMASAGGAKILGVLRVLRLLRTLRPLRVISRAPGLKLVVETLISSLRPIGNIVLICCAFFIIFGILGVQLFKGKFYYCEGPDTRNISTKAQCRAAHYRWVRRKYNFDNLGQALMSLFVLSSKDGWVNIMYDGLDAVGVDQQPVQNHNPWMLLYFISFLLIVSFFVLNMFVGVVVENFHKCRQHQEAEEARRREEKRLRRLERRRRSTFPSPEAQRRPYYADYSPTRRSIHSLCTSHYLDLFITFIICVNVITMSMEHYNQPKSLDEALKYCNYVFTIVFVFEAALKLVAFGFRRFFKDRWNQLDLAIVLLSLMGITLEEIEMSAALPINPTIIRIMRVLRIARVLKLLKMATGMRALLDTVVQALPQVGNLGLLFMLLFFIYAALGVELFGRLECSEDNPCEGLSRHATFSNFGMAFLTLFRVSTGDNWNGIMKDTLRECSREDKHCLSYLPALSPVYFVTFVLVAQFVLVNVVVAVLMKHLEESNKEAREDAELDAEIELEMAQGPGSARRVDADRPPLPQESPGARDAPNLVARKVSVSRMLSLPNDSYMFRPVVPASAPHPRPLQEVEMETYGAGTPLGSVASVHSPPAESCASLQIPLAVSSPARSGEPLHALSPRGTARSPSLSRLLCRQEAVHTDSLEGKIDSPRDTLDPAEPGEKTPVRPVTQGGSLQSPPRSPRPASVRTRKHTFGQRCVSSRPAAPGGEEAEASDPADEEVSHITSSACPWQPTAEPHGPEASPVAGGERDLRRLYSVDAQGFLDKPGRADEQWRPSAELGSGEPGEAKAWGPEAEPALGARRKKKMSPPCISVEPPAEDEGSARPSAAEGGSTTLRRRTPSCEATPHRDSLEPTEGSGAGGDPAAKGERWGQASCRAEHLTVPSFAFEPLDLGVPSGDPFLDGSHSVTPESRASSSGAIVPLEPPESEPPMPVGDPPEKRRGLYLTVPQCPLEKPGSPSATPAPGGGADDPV
In short: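 Tetracycline-inducible HEK293 line, G418-selected, reseeded on poly-D-lysine coverslips; Cav3.2 induced after 24 h with 1 µg/mL tetracycline. Whole-cell voltage clamp at room temperature. External solution: choline-Cl/TEA-Cl with 2 mM CaCl2. Internal solution: CsCl/EGTA. Holding potential -100 mV, then 100 ms depolarizing steps of 10 mV at 10 s intervals. Compound applied by rapid solution exchange; currents normalized to control; sigmoidal dose-response fits.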

Na-channel = assay: Whole-cell patch clamp inhibition of Na-channel in mouse DRG neurons; assay type: cell-based; conditions: for IC50: read-out: IC50, Na- channel in DRG neurons
In short: as §1

PTZ-induced seizures = assay: Pentylenetetrazole; assay type: in vivo, mouse; conditions: 30 mg/Kg; for Inhibition ratio (%) of fatality in PTZ-model of mice: 20-min observation period, 100 minus death ratio; for Latency to fatality (minutes) in PTZ model of mice: first 20 minutes of testing
In short: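 Mice received pentylenetetrazol at 40 mg/kg by intraperitoneal injection; test compound groups were compared with vehicle (2% DMSO in 0.5% hydroxypropyl cellulose), […]. Deaths were recorded within a 20-min cutoff. Inhibition ratio was 100 minus the % of mice that died. Latency to fatality was recorded per mouse as mean ± SEM. Experimenters were blinded.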

L-type calcium channels = conditions: read-out: IC50, L-type calcium channels; cited from earlier work
T-type calcium channels = conditions: read-out: IC50, T-type calcium channels; cited from earlier work
[2] = system: pentylenetetrazole-induced seizures; conditions: 30 mg/Kg; cited from earlier work
[3] = DRG neuron, read-out: Inhibition (%) of T-Cav3.2- channel in DRG neurons

Row | SMILES | inhibition at 1 µM (T-Cav3.2-channel; [3]) | Inhibition (%) of K-channel in DRG neurons, IA (rapid inactivating potassium current) (K-channel; 1 µM, IA) | Inhibition (%) of K-channel in DRG neurons, IKd (delayed rectifier potassium current) (K-channel; 1 µM, IKd) | Inhibition (%) of Na- channel in DRG neurons (Na-channel; 1 µM) | Inhibition ratio (%) of fatality in PTZ-model of mice (PTZ-induced seizures) | Latency to fatality (minutes) in PTZ model of mice (PTZ-induced seizures) | other results
1 | c1ccc(-c2nnc(N3CCCCC3)o2)cc1 [Compound 12, 1-(5-Phenyl-1,3,4-oxadiazol-2-yl)piperidine] | 44.2 ± 5.6% | 21.9±8.6% | 31.6±5.5% | 25.7±6.3% | – | – | IC50 (K-channel; read-out: IC50, K-channel IA in DRG neurons, IA): 19600 nM; IC50 (K-channel; read-out: IC50, K-channel IKd in DRG neurons, IKd): 2600 nM; inhibition at 1 µM ([1]; HEK293, read-out: Inhibition (%) of T-Cav3.2- channel in HEK293 cells): 64.6%; IC50 (Na-channel): 2100 nM
2 | O=C(Nc1nnc(-c2ccccc2F)o1)c1ccc(Cl)s1 [Compound 15, 5-Chloro-N-(5-(2-fluorophenyl)-1,3,4-oxadiazol-2-yl)thiophene-2-carboxamide] | 60.9% | – | – | – | – | – | –
3 | O=C(Nc1nnc(-c2ccc(Cl)s2)o1)c1ccccc1 [Compound 8, N-(5-(5-Chlorothiophen-2-yl)-1,3,4-oxadiazol-2-yl)benzamide] | 24.4 ± 9.6% | −18.7% | −28.6% | −71.8 (n=1) % | – | – | –
4 | O=C(CN1CCC(C(=O)Nc2nnc(-c3ccc(Cl)s3)o2)CC1)Nc1ccccc1 [Compound 9, 1-((Phenylcarbamoyl)methyl)-N-(5-(5-chlorothiophen-2-yl)-1,3,4-oxadiazol-2-yl)piperidine-4-carboxamide] | 79.5% | – | – | – | – | – | –
5 | O=C(CN1CCCCC1)Nc1nnc(-c2ccccc2)o1 [Compound 13, N-(5-Phenyl-1,3,4-oxadiazol-2-yl)-2-(piperidin-1-yl)acetamide] | 55.4 ± 28.7% | 19.9% | 36.5% | −2.7 (n=1) % | 0 (n=7) % | 3.7±1.8 (n=7) minutes | –
6 | COCC(=O)O[C@]1(CCN(C)CCCc2nc3ccccc3[nH]2)CCc2cc(F)ccc2[C@@H]1C(C)C [Mibefradril] | – | – | – | – | – | – | IC50 (L-type calcium channels): 3000 nM; IC50 (T-type calcium channels): 100 nM
7 | N#CC1CCN(CC(=O)Nc2nnc(-c3ccccc3)o2)CC1 [Compound 14, 2-(4-Cyanopiperidin-1-yl)-N-(5-phenyl-1,3,4-oxadiazol-2-yl)acetamide] | 69.6 ± 6.2% | 12.9% | 30.0% | −4.7 (n=1) % | 14 (n=7) % | 11.8±2.5 (n=7) minutes | –
8 | O=C(CCc1cccc(Cl)c1)Nc1nnc(-c2ccccc2)o1 [Compound 10, 3-(3-Chlorophenyl)-N-(5-phenyl-1,3,4-oxadiazol-2-yl)propanamide] | 5% | – | – | – | – | – | –
9 | O=C(CCc1cccc(Cl)c1)Nc1nnc(-c2ccc(Cl)s2)o1 [Compound 7, 3-(3-Chlorophenyl)-N-(5-(5-chlorothiophen-2-yl)-1,3,4-oxadiazol-2-yl)propanamide] | 20.4 ± 1.9% | – | – | – | 30% and 28.6 (n=7) % | 13.6±1.8 (n=7) minutes | Inhibition (%) of K-channel in DRG neurons, IA (rapid inactivating potassium current) (K-channel; 3.3 µM, IA): −26.0%; Inhibition (%) of K-channel in DRG neurons, IKd (delayed rectifier potassium current) (K-channel; 3.3 µM, IKd): −15.6%; Inhibition (%) of Na- channel in DRG neurons (Na-channel; 3.3 µM): 82.2 (3.3 μM) (n=1) %
10 | O=C(Nc1nnc(-c2ccccc2)o1)c1ccc(Cl)s1 [Compound 11, 5-Chloro-N-(5-phenyl-1,3,4-oxadiazol-2-yl)thiophene-2-carboxamide] | 50 ± 9.7% | 18.9±11.8% | 24.1±14.6% | 16.5±8.9 (n=7) % | 72.1% and 72.7 (n=11) % | 15.3±2.4 (n=11) minutes | IC50 (T-Cav3.2-channel): 930 nM
11 | CC(C)(C)NC(=O)CN1CCC(CNC(=O)c2cc(F)cc(Cl)c2)CC1 [Compound Z944, reference compound] | – | 34.5±15.0% | 44.9±17.7% | 49.7±6% | 33% and 33.3 (n=6) % | 15.2±3.1 (n=6) minutes | Protective effect on seizures, pentylenetetrazole-induced fatality rat model [2]: 33%; Inhibition (%) of T-Cav3.2- channel in HEK293 cells ([1]; 0.25 µM, HEK293 cells): 74.5±7.8 (0.25 µM, in HEK293 cells) (n=6) %; IC50 (Na-channel): 510 nM
12 | O=C1c2cc(Cl)c(Cl)cc2C(=O)N1c1nnc(-c2ccc(Cl)s2)o1 [Compound 6, 5,6-Dichloro-2-(5-(5-chlorothiophen-2-yl)-1,3,4-oxadiazol-2-yl)isoindoline-1,3-dione] | – | – | – | – | 0% and 0 (n=8) % | 1.9±0.3 (n=8) minutes | inhibition at 3.3 µM (T-Cav3.2-channel; [3]): 9.8%; Inhibition (%) of K-channel in DRG neurons, IA (rapid inactivating potassium current) (K-channel; 3.3 µM, IA): −11.6%; Inhibition (%) of K-channel in DRG neurons, IKd (delayed rectifier potassium current) (K-channel; 3.3 µM, IKd): −17.8%; Inhibition (%) of Na- channel in DRG neurons (Na-channel; 3.3 µM): 100 (3.3 µM) (n=1) %
